The species named for one test is Homo sapiens. Put plainly: Stabilization of 5'Dabcyl/3'FAM labeled human telomeric sequence G-quadruplex DNA assessed as increase in melting temperature at 2.5 uM pretreated for 5 mins at 30 degreeC followed by 5 mins incubation at 95 degreeC by fluorescence assay. Summed up: (§1)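 FRET melting in LiP buffer (10 mM LiOH, 50 mM KCl, pH 7.0 with H3PO4), ex 488 nm, em 520 nm. Samples were held 5 min at 30 °C, heated at 1 °C/min to 95 °C, held 5 min, then re-annealed. Tm came from first derivatives; ΔTm = shift with ligand at 2.5; at least three runs.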

Test [1] in a line: Stabilization of 5'Dabcyl/3'FAM labeled duplex DNA (unknown origin) assessed as increase in melting temperature at 2.5 uM pretreated for 5 mins at 30 degreeC followed by 5 mins incubation at 95 degreeC by fluorescence assay. Summed up:
as §1

The next test concerns Thermus aquaticus. The test can be described thus: Inhibition of Thermus aquaticus DNA polymerase-mediated amplification of fragment of pBR322 by PCR. Summed up: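 PCR amplification of a pBR322 fragment by Taq polymerase with increasing compound (0.25–40) for 25 cycles: 94 °C, 58 °C and 72 °C, 30 s each. Products were run on 2% agarose in 0.5X TBE (4.2 V/cm, 1.5 h) and stained with ethidium bromide. IC50 is the concentration halving activity; MIC is the lowest concentration that suppresses activity.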

In test [2] the target is DNA topoisomerase 2-alpha (Homo sapiens, UniProt P11388). The test can be described thus: Inhibition of human topoisomerase-2alpha-mediated relaxation of supercoiled pBR322 DNA after 1 hr by ethidium bromide staining based agarose gel electrophoresis. Summed up: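 Supercoiled pBR322 was incubated with compound (0.5–100) and 1 U human topoisomerase IIα in enzyme buffer for 1 h at 37 °C. Reactions were stopped with Tris/EDTA/NaCl loading buffer (pH 8.0) and run on 1% agarose in TAE with 0.1% SDS (4.9 V/cm, 90 min), then stained with ethidium bromide. IC50 is the concentration reducing relaxation activity by 50%.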

The record followed here is ChEMBL document CHEMBL4004831, “Naphthalene diimide-polyamine hybrids as antiproliferative agents: Focus on the architecture of the polyamine chains” (Eur J Med Chem, 2017).

Converted amounts (≈) assume the structure as drawn.

Sequence of DNA topoisomerase 2-alpha (P11388 whole entry): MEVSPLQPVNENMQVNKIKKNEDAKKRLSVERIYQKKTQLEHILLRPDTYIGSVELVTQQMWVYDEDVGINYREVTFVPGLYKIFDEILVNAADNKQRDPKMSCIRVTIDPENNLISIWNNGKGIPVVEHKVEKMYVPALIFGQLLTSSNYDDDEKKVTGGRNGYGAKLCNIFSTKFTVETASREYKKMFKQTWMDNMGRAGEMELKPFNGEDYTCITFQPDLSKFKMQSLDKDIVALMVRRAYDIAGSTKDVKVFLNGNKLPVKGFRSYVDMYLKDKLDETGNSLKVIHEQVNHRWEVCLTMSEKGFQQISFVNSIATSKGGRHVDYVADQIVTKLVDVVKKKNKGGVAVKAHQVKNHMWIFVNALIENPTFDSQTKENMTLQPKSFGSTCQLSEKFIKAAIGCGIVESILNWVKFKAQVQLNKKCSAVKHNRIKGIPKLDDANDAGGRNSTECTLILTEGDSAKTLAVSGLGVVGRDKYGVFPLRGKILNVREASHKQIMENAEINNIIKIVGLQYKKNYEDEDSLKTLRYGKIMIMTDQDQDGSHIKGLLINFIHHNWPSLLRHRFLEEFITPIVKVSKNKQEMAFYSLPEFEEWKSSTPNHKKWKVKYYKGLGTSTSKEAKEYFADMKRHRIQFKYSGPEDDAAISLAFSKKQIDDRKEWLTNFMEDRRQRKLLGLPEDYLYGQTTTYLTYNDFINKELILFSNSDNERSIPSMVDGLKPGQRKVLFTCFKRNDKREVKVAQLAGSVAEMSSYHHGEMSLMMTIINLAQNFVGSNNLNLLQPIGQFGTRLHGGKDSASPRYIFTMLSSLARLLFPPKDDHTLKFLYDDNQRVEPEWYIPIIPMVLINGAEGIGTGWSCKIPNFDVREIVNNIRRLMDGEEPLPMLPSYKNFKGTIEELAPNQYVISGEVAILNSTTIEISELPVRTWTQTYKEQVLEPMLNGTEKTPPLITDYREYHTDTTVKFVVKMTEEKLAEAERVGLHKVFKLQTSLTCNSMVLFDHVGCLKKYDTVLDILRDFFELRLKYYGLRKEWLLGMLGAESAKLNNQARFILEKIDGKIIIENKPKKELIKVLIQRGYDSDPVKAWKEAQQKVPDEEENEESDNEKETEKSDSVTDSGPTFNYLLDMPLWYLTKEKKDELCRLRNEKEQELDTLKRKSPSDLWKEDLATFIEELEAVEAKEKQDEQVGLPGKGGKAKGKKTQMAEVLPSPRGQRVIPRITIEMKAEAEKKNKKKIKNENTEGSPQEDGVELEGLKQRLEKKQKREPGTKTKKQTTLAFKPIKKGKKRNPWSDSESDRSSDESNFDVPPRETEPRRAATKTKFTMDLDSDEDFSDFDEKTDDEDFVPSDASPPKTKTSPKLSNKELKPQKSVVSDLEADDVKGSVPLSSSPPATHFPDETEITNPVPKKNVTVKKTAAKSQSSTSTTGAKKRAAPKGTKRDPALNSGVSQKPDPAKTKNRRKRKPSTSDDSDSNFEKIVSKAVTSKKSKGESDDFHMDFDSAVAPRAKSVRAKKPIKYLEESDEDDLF

Broadly, the ΔTm is the shift of the melting midpoint relative to a reference. `COc1ccc(CNCCCN2C(=O)c3ccc4c5c(ccc(c35)C2=O)C(=O)N(CCCNCCCCNCCCN)C4=O)c(OC)c1OC`: the ΔTm in the test listed under Homo sapiens was 13.1 °C; in test [1], 12.6 °C.

As for `COc1ccccc1CNCCCN1C(=O)c2ccc3c4c(ccc(c24)C1=O)C(=O)N(CCCNCCCNCCCN)C3=O`, the figures for the ΔTm (in the test listed under Homo sapiens; in test [1]) were 16.3 °C and 12.2 °C, respectively.

Usually IC50 stands for the midpoint of a concentration-inhibition curve. A low value points to greater potency in that assay. Regarding `COc1ccccc1CNCCCN1C(=O)c2ccc3c4c(ccc(c24)C1=O)C(=O)N(CCCNCc1ccccc1OC)C3=O`, the ΔTm was 20.5 °C in the test listed under Homo sapiens and 8.4 °C in test [1]. In addition, in the test with Thermus aquaticus, the MIC stood at 10 µM (≈ 6.21 µg/mL). In addition, in test [2], the half-inhibitory concentration (IC50) stood at 6 µM.
